How the values were obtained:
Mus musculus [1] = test: (§1) Compound was tested for the inhibition of locomotor activity (LMA)by administering Intraperitoneally in mouse.; type: functional; conditions: ip
How it was run: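 Mice dosed ip, then tested immediately for 1 h in darkened cylindrical photobeam chambers. Percent inhibition of locomotor activity relative to vehicle-treated animals; ED50 derived from three to six doses, n = 6-18 animals/dose.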

D(2) dopamine receptor [2] = target: T1, D(2) dopamine receptor (Rattus norvegicus, UniProt P61169); test: Binding affinity at Dopamine receptor D2 in rat striatal membrane by [3H]spiperone displacement.; type: cell membranes, Striatum
How it was run: (§2)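 Rat striatal membranes; [³H]spiperone 0.2 nM final; nonspecific binding defined with (+)-butaclamol 1.0 µM final. Four to six concentrations, each run in triplicate; Ki obtained by nonlinear regression analysis.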

Rattus norvegicus [3] = test: In vivo inhibition of locomotor activity in the rat following p.o. administration.; type: functional; conditions: po
D(1A) dopamine receptor = D(1A) dopamine receptor (Rattus norvegicus, UniProt P18901); type: cell membranes, Brain, Membrane
Monkey = test: Compound was tested for inhibition of conditioned avoidance after administering perorally(po) in squirrel monkeys; type: functional; conditions: Cebidae, in Saimiri
D(2) dopamine receptor [4] = target: T1, D(2) dopamine receptor; test: Binding affinity against Dopamine receptor D2 in CHO-K1 cells using radioligand [3H]NPA binding assay; type: cell-based
D(2) dopamine receptor [5] = target: T2, D(2) dopamine receptor (Homo sapiens, UniProt P14416); test: […] Dopamine receptor D2 mitogenesis measured as [3H]thymidine incorporation in CHO p-5 cells expressing human D2 receptors
How it was run: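 CHO p-5 cells transfected with human D2L are grown 2 days at 37 °C in medium with 10% calf serum, rinsed, and switched to serum-free medium plus compound in water. After 16-17 h, [³H]thymidine (1 µCi/well) is added for 4 h; cells are harvested onto filters and counted.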

Rattus norvegicus [6] = test: Percent decrease of the firing rate of rat substantia nigra DA neurons at a dose of 2.5 mg/kg ip; type: functional; conditions: route intraperitoneal
[7] = target: T3, Adrenergic receptor alpha-1 (Rattus norvegicus, UniProt P15823+P23944+P43140); test: Binding affinity against Alpha-1 adrenergic receptor using radioligand [3H]prazosin binding assay.; type: protein assay
T3 sequence (P15823 whole entry): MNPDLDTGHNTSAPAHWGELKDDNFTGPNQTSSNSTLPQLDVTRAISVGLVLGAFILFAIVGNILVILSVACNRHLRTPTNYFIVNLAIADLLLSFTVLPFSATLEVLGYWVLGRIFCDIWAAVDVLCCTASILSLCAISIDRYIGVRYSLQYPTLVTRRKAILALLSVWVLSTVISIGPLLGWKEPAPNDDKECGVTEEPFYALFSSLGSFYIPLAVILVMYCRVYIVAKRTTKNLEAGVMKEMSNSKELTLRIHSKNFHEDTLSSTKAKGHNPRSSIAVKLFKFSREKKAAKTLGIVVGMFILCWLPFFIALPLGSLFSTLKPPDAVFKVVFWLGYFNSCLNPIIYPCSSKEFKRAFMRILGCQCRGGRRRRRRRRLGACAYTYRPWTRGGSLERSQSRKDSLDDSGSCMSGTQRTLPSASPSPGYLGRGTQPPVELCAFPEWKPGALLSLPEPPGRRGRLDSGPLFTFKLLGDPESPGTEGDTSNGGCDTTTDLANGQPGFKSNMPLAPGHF
T3 sequence (P23944 whole entry): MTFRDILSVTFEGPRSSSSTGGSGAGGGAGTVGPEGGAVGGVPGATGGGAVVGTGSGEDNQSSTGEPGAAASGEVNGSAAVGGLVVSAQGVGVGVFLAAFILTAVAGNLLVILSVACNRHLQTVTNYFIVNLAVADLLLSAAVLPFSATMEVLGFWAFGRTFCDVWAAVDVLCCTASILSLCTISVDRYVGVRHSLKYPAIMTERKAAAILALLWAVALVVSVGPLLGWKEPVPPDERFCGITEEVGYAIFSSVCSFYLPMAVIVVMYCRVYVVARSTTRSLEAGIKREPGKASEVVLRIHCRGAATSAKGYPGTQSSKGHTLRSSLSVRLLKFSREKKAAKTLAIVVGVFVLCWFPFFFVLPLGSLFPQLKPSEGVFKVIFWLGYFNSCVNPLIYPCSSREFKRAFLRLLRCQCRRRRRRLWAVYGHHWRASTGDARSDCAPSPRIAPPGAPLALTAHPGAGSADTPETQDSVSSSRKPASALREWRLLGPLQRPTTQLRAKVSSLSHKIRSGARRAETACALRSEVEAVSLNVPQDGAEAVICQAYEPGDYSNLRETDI
T3 sequence (P43140 whole entry): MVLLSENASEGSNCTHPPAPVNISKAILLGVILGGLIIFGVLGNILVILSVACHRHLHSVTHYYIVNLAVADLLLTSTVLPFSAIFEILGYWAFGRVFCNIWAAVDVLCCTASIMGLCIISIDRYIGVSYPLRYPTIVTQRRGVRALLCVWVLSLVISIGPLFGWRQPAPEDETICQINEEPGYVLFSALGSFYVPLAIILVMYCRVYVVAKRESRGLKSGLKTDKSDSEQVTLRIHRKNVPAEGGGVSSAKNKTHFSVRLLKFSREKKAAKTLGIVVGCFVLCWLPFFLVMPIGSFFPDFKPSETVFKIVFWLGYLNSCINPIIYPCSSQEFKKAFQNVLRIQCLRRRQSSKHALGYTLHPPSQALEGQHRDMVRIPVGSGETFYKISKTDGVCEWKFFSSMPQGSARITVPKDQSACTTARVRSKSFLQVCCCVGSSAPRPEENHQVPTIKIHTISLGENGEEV
How it was run: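 Inhibition of [³H]prazosin (0.1 nM final) binding in rat cortex membranes; phentolamine (10 µM final) defines nonspecific binding.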

D(3) dopamine receptor = D(3) dopamine receptor (Homo sapiens, UniProt P35462); test: Binding affinity against human Dopamine receptor D3 in CHO-K1 cells using [3H]spiperone as radioligand; type: cell-based
[8] = target: T4, 5-hydroxytryptamine receptor 1A (Rattus norvegicus, UniProt P19327); test: (§3) Binding affinity against serotonin 5-hydroxytryptamine 1A receptor using radioligand [3H]8-OH-DPAT binding assay
T4 sequence (P19327 whole entry): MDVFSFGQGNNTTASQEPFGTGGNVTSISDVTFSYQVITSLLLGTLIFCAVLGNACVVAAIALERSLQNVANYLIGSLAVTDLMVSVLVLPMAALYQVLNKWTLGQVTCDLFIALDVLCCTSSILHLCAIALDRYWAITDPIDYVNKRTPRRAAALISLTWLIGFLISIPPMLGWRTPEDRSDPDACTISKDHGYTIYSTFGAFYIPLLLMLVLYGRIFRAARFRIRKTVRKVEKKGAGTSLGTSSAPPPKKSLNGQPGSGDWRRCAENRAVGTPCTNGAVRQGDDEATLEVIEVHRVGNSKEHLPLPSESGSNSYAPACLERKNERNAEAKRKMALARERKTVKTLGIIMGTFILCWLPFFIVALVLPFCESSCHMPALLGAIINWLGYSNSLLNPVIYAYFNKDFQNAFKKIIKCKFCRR
How it was run: (§4)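 Rat hippocampal membranes labelled with [³H]-8-OH-DPAT (0.4 nM final); nonspecific binding with 8-OH-DPAT (1 µM).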

D(4) dopamine receptor = target: T5, D(4) dopamine receptor (Homo sapiens, UniProt P21917); test: Binding affinity against human Dopamine receptor D4 in CHO-K1 cells using [3H]spiperone as radioligand; type: cell-based
T5 sequence (P21917 whole entry): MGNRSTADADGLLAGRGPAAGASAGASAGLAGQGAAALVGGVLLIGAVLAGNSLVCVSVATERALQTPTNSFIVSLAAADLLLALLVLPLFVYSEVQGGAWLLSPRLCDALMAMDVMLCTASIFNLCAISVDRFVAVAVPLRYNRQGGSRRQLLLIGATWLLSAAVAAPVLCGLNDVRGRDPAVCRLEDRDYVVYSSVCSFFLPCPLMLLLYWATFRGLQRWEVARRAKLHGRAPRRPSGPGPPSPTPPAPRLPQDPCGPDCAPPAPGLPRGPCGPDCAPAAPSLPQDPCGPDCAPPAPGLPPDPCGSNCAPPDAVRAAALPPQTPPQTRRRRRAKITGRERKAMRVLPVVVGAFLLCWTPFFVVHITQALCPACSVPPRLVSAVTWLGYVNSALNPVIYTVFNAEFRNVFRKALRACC
How it was run: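 Human D4.2 receptor expressed in CHO K1 cells; [³H]spiperone 0.2 nM final; nonspecific binding defined with haloperidol 1.0 µM final.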

Mus musculus [9] = test: as §1; type: functional; conditions: ip; remark: listed apart in the source
Rattus norvegicus [10] = test: Percent reversal of the increase on DOPA levels in the striatum of GBL-treated rats at a dose of 10 mg/kg ip; type: functional; conditions: route intraperitoneal
D(2) dopamine receptor [11] = target: T1, D(2) dopamine receptor; test: Compound was evaluated for their affinity against dopamine receptor D2 by displacing [3H]-spiperone in rat striatal membrane; type: cell membranes, Striatum; how it was run: as §2
Rattus norvegicus [12] = test: Compound was tested for the inhibition of locomotor activity (LMA)by administering orally in rat; type: functional; conditions: po
How it was run: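 Rats dosed orally 1 h before a 30 min test in darkened cylindrical photobeam chambers. Percent inhibition of locomotor activity relative to vehicle-treated animals; ED50 derived from three to six doses, n = 6-18 animals/dose.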

D(2) dopamine receptor [13] = target: T2, D(2) dopamine receptor; test: Compound was evaluated […] for Dopamine receptor D2 mitogenesis. [3H]thymidine incorporation in CHO p-5 cells expressing human D2 receptors.; type: organism-based
How it was run: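 CHO p-5 cells transfected with human D2L receptor are grown 2 days at 37 °C in medium with 10% calf serum, then rinsed and put in serum-free medium. Compound (in water) is added for 16-17 h, then [³H]thymidine (1 µCi/well) for 4 h. Cells are harvested and counted. Maximal effect is given as % of quinpirole (100%).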

[14] = target: T4, 5-hydroxytryptamine receptor 1A; test: as §3; set-up: species or system Homo sapiens; how it was run: as §4

T2 sequence (P14416 whole entry): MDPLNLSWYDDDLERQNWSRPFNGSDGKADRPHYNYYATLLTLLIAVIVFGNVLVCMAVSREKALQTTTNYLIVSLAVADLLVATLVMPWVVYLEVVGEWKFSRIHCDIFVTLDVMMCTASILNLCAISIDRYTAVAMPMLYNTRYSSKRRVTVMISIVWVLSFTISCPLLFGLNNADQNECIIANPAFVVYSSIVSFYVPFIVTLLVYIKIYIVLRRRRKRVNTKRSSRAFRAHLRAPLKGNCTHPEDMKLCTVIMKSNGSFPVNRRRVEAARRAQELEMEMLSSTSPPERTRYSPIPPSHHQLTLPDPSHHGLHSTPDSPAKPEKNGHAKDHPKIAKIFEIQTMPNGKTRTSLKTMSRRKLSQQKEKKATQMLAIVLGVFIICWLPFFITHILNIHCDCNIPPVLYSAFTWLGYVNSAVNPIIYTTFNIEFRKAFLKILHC
D(3) dopamine receptor, sequence (P35462 whole entry): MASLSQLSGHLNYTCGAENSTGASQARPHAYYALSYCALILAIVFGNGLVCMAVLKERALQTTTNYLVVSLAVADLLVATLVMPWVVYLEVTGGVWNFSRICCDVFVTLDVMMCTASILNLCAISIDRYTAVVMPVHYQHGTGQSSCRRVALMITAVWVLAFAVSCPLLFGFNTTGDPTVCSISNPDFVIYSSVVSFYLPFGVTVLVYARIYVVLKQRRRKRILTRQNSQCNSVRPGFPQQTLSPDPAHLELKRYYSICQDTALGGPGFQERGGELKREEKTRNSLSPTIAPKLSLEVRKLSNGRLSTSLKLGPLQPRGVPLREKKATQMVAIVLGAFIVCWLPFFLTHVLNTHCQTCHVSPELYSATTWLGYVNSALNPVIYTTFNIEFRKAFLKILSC
T1 sequence (P61169 whole entry): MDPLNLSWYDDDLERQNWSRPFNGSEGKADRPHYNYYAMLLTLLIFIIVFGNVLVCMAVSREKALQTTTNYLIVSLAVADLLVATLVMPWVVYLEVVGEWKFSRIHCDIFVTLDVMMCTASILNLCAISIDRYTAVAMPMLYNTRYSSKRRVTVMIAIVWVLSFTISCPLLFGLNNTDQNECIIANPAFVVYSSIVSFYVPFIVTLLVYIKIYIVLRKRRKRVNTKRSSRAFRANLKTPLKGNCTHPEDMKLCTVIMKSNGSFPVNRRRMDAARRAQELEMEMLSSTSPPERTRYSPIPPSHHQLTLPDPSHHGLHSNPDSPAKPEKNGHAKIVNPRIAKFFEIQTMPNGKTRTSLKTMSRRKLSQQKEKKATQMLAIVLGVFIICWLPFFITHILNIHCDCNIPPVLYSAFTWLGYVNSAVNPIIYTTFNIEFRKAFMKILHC
D(1A) dopamine receptor, sequence (P18901 whole entry): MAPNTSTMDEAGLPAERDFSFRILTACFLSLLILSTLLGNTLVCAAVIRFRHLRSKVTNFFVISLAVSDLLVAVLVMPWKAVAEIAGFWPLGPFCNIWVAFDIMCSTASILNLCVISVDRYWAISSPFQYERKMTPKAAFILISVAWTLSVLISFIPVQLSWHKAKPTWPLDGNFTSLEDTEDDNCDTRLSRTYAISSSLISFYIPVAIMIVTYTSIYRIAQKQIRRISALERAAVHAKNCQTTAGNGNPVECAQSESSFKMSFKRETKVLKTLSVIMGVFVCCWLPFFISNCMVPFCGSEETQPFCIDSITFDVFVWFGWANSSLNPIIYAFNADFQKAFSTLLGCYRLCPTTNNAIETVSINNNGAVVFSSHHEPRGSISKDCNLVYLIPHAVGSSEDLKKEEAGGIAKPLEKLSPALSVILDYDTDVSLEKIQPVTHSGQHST

Row | Compound | ED50 (Mus musculus [1]) [mg/kg] | Ki (D(2) dopamine receptor [2]) [µM] | ED50 (Rattus norvegicus [3]) [mg/kg] | ED50 (Monkey) [mg/kg] | Ki (D(2) dopamine receptor [4]) [µM] | Decrease (Rattus norvegicus [6]) [%] | Ki [7] [µM] | Ki (D(3) dopamine receptor) [µM] | Ki (D(4) dopamine receptor) [µM] | other results
1 | Fc1ccc(N2CCN(CCC#Cc3cccnc3)CC2)cc1 | 4.7 | 1.67 | 4.3 | – | – | – | – | – | – | –
2 | Nc1ccc(C#CCCN2CC=C(c3ccccc3)CC2)nc1 | – | 0.063 | 1.7 | 0.43 | 0.0019 | 100 | 0.0575 | 0.0026 | 0.371 | Ki (D(1A) dopamine receptor): > 10 µM; EC50 (D(2) dopamine receptor [5]): 0.0013 µM; Ki [8]: 0.069 µM
3 | C(#Cc1ccc2c(c1)OCCO2)CCN1CC=C(c2ccccc2)CC1 | – | 0.127 | > 30 | – | – | – | – | – | – | ED50 (Mus musculus [9]): 2.2 mg/kg
4 | Oc1ccc2[nH]cc(CCCCN3CC=C(c4ccccc4)CC3)c2c1 [ROXINDOLE] | – | 0.0091 | 12.8 | – | – | 100 | – | 0.0004 | 0.024 | ED50 (Mus musculus [9]): 0.2 mg/kg; Decrease (Rattus norvegicus [10]): 64%
5 | C(#Cc1ccncc1)CCN1CC=C(c2ccccc2)CC1 | – | 0.032 | 4.4 | 11.9 | 0.0041 | 93 | 0.0258 | 0.0065 | 0.57 | EC50 (D(2) dopamine receptor [5]): 0.001 µM; Ki [8]: 0.593 µM
6 | C(#Cc1cccnc1)CCN1CC=C(c2ccccc2)CC1 | – | 0.037 | 1.4 | 10.1 | 0.0033 | 100 | 0.0141 | 0.02 | 0.681 | Ki (D(1A) dopamine receptor): 5 µM; EC50 (D(2) dopamine receptor [5]): 0.0017 µM; Ki [8]: 0.555 µM
7 | C(#Cc1ccccn1)CCN1CC=C(c2ccccc2)CC1 | – | 0.136 | 15.8 | – | – | – | – | – | – | –
8 | Oc1ccc(C#CCCN2CC=C(c3ccccc3)CC2)cc1 | – | – | – | – | – | – | – | – | – | ED50 (Mus musculus [9]): 1.5 mg/kg; Ki (D(2) dopamine receptor [11]): 0.054 µM; ED50 (Rattus norvegicus [12]): > 30 mg/kg
9 | C(#Cc1cnc2ccccc2c1)CCN1CC=C(c2ccccc2)CC1 | – | 0.03 | – | – | – | – | – | – | – | –
10 | C(#Cc1cccnc1)CCN1CCN(c2ccccn2)CC1 | 2.2 | – | > 30 | – | – | – | – | – | – | –
11 | Nc1ccccc1C#CCCN1CC=C(c2ccccc2)CC1 | 1.6 | – | 23.9 | – | – | – | – | – | – | Ki (D(2) dopamine receptor [11]): 0.183 µM
12 | Nc1cccc(C#CCCN2CC=C(c3ccccc3)CC2)c1 | 0.68 | – | – | 9.3 | 0.018 | 98 | 0.107 | – | – | Decrease (Rattus norvegicus [10]): 42%; Max effect (D(2) dopamine receptor [13]): 75%; Ki [14]: 1.55 µM; Ki (D(2) dopamine receptor [11]): 0.087 µM; ED50 (Rattus norvegicus [12]): 5.6 mg/kg
